Assay outcomes: PubChem, several laboratories
Only some compounds are listed: those with a hit (about 4.9% of all), similar ones and a draw of the others.
STAT3 blocker = IL-6 driven STAT3 reporter inhibitors, primary screen, U3A cells, luciferase, luminescence, MLSCN library. inhibition, % at 5.5 µM. 190,000 tested, 0.89% active. IL-6 STAT3-luciferase reporter; host cell line lacks STAT1;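 active means inhibition above the mean inhibition across all screened compounds plus 3 SD, cut at about 44% in these data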;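 further: 0% = DMSO only wells and 100% = 100 µM nifuroxazide control wells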
STAT1 inh-1 = STAT1 signaling inhibitors, primary screen, cell-based, HTS, luciferase reporter. NIH 3T3 STAT1-luciferase reporter, IFN-gamma, luminescence. inhibition, % at 5.5 µM. 200,000 tested, 0.35% active;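 active means inhibition above a set limit, the mean inhibition across all tested compounds plus 3 SD, cut at about 34% in these data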;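 further: 0% = IFN-gamma with DMSO and 100% = IFN-gamma with 300 µM nifuroxazide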
NF-kB neuron act = activators of NF-kB expression in neurons, primary screen, cell-based, HTS; human neuronal cells, NF-kB reporter expression; hits give high values; fold change at 12.5 µM; 190,000 tested, 1.6% active; AID 1239, 2008; in the data active means fold change above about 3.3
STAT1 act = STAT1 signaling activators, primary screen, cell-based, HTS, luciferase reporter. 200,000 tested, 2.6% active. activation (% of control), % at 5.5 µM. NIH 3T3 STAT1-luciferase reporter, IFN-gamma, luminescence; 100% = IFN-gamma alone, no compound;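 active means activation above the screen-wide mean activation plus 3 SD, cut at about 130% in these data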;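 further: raw ratio to IFN-gamma control signal so 100% means no change and 0% no light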
STAT3 act = IL-6 driven STAT3 reporter potentiators, primary screen, U3A cells, luciferase, luminescence, MLSCN library; 190,000 tested, 0.91% active; IL-6 STAT3-luciferase reporter; 100% = signal with IL-6 EC80 alone; activation (% of control), % at 5.6 µM;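 active means activation above the screen-wide mean of compound activation plus 3 SD, cut at about 130% in these data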;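 further: 0% = background luminescence of wells with medium and substrate only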
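Assay system – human STAT1-deficient U3A cells with stable STAT3-luciferase reporter · Also added – IL-6 (33 ng/mL) · Schedule – compound 1 h, then IL-6 6 h at 37 °C · Technique – reporter luminescence signal · Evaluation – % activation versus median of IL-6-stimulated wells · Benchmarks – IL-6-only wells as 100% reference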
APP 5'UTR act = activators of APP 5'UTR luciferase reporter, primary screen, SH-SY5Y cells | 190,000 tested, 1% active | AID 1276, 2008 | activation, % at 2 µM | SH-SY5Y APP 5'UTR luciferase reporter, luminescence; zero percent = DMSO vehicle wells;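 active means activation above a set limit, based on mean plus 3 SD of controls, cut at about 140% in these data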
STAT1 inh-2 = STAT1 signaling inhibitors, confirmation, cell-based, HTS, luciferase reporter | shares compounds with STAT1 inh-1 | NIH 3T3 STAT1-luciferase reporter, IFN-gamma, luminescence | inhibition, % at 5.5 µM | 200 tested, 55% active;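 active means triplicate mean inhibition exceeding the hit cutoff computed for the primary STAT1 screen, cut at about 35% in these data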;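 further: 0% = DMSO with IFN-gamma and 100% = 300 µM nifuroxazide with IFN-gamma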
NFkB inh STAT1ct = NF-kB reporter inhibitors, TNF-alpha stimulated, counter-screen for STAT1 inhibitor project, cell-based, HEK293T, luciferase luminescence; shares compounds with STAT1 inh-1; inhibition, % at 5.7 µM; AID 1303, 2008; TNF-alpha induced; 200 tested, 30% active;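 active means inhibition above the mean of solvent-only control wells plus 3 SD of those wells, cut at about 15% in these data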;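 further: 0% = DMSO with TNF-alpha and 100% = MG-132 control with TNF-alpha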
STAT3 inh 2 = STAT3 reporter inhibition by STAT1 hits, counter-screen for STAT1 inhibitor project, U3A cells, luciferase, luminescence, triplicate. shares compounds with STAT1 inh-1. IL-6 STAT3 luciferase reporter; cells lacking STAT1. inhibition, % at 5.7 µM. 200 tested, 20% active. AID 1310, 2008;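 active means inhibition above the mean of solvent-only control wells plus 3 SD, set per campaign, cut at about 25% in these data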;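 further: 0% = IL-6 plus DMSO and 100% = IL-6 plus nifuroxazide control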
* = called active by the depositor; nt = not tested or not shown.

SMILES	STAT3 blocker	STAT1 inh-1	NF-kB neuron act	STAT1 act	STAT3 act	APP 5'UTR act	STAT1 inh-2	NFkB inh STAT1ct	STAT3 inh 2
CCOC(=O)c1ccc(CC(=O)c2ccc(O)cc2O)o1	25	51*	0.77	53	82	21	46*	32*	-35
O=C(CNCCO)N1CCc2ccccc21	-12	1	1.2	99	113	-9	nt	nt	nt
Cc1nc(C)c(C(=O)NCc2ccc(Cl)cc2)o1	18	7	0.96	94	88	2	nt	nt	nt
Cc1nnc(SCC2=C(C(=O)O)N3C(=O)C(NC(=O)C(C)n4nc(C(F)(F)F)cc4C)C3SC2)s1 (centres undefined)	5	-5	1.1	104	97	17	nt	nt	nt
CCn1c(O)c(/C=N/NC(=O)c2ccncc2)c(=O)n(CC)c1=S	8	61*	1.1	45	95	16	60*	1	-46
C/C(=N\NC(=O)c1csc(C)c1C)c1ccc(C)s1	-11	-20	1.2	121	106	17	nt	nt	nt
CN(/C=C/C(=O)C(F)(F)F)Cc1ccccc1	4	1	1.1	99	98	28	nt	nt	nt
COc1ccc(CCNC(=O)Cn2c(=O)oc3ccccc32)cc1OC	2	-5	1.2	105	102	-11	nt	nt	nt
CCOC(=O)N1CCN(C(=O)c2ccc3c(=O)n(-c4cc(OC)ccc4OC)c(=S)[nH]c3c2)CC1	7	48*	0.87	55	98	-19	19	-6	-3
C=CCOC(=O)C1=C[C@H](c2ccc(Br)cc2)[C@@H](CCCO)[C@H](OCC)O1	nt	38*	0.84	65	nt	-6	21	-7	0
COc1ccc(CNC(=O)C(=O)NCC2OCCN2S(=O)(=O)c2ccc3c(c2)OCCO3)cc1 (centres undefined)	-8	4	1.9	96	107	16	nt	nt	nt
Cc1ccc(C(=O)N(C)c2ccc(OCC(=O)N3c4ccc(C)cc4C4CN(C)CCC43)cc2)cc1 (centres undefined)	13	4	0.98	95	96	27	nt	nt	nt
Cc1cc(O)ccc1N1C(=O)c2cccc3cc([N+](=O)[O-])cc(c23)C1=O	17	46*	1.4	56	87	6	30	0	9
Cc1csc(NC(=O)c2cc(-c3ccccc3)nc3ccccc23)n1	11	14	0.44	87	90	7	nt	nt	nt
O=C(CSc1nc(-c2ccccc2)cs1)Nc1ccccc1[N+](=O)[O-]	-11	4	0.94	96	109	9	nt	nt	nt
COc1ccc(-n2cc(-c3ccccc3)c3c(N4CCOCC4)ncnc32)cc1	25	44*	0.3	58	81	-10	28	2	-60
COc1ccc(C(=O)/C(C#N)=N/Nc2cccc([N+](=O)[O-])c2)cc1	24	44*	0.49	59	82	11	21	6	2
O=C(O)CCN1CC2([N+](=O)[O-])C=CC(=O)C([N+](=O)[O-])(C1)C2CC(=O)c1ccccc1 (centres undefined)	0	-3	1	103	101	12	nt	nt	nt
COc1cccc(-n2c(SCc3cc(=O)oc4cc(O)c(O)cc34)nc3ccccc3c2=O)c1	7	2	0.9	99	96	8	nt	nt	nt
CCN(CC)S(=O)(=O)c1cc(NC(=O)COC(=O)c2ccc(NC(=O)CC#N)cc2)ccc1C	9	-14	0.86	111	102	-8	nt	nt	nt
CCOC(=O)N1CCN(C(=O)CCn2c(=S)[nH]c3ccsc3c2=O)CC1	13	48*	0.89	55	91	-2	19	-4	-1
O=C(CCC(=O)N1CCc2ccccc21)Nc1ccccc1	-4	-1	1.1	101	104	3	nt	nt	nt
N#C/C(=N\Nc1cccc([N+](=O)[O-])c1)C(=O)c1ccc(Br)cc1	38	69*	0.49	35	72	-7	44*	12	29*
COc1ccc(CCNC(=O)Cn2c(=O)n(-c3ccc(C)c(F)c3)c(=O)c3sccc32)cc1OC	4	52*	0.77	51	105	-2	45*	16*	19
CCOc1cc(-c2noc(N)c2C#N)cc(OCC)c1OCC	14	40*	1.3	64	91	19	42*	0	10
SMILES	STAT3 blocker	STAT1 inh-1	NF-kB neuron act	STAT1 act	STAT3 act	APP 5'UTR act	STAT1 inh-2	NFkB inh STAT1ct	STAT3 inh 2
CS(=O)(=O)c1nc(-c2ccccc2)cc(C(F)(F)F)n1	6	36*	0.94	67	101	-62	47*	-3	2
CC(C)NC(=S)NCc1cccs1	21	5	1.1	95	90	-1	nt	nt	nt
COc1cccc(NC(=O)CSc2nnc(-c3cc(C)n(-c4ccccc4)c3C)o2)c1	15	40*	0.22	65	94	38	18	9	-23
CN1c2ccccc2N(C)C1(C)c1cccc2ccccc12	4	3	0.58	97	96	-7	nt	nt	nt
CS(=O)(=O)c1ccc(Cl)c(NC(=O)COC(=O)c2ccc(F)cc2Cl)c1	0	-6	0.97	105	107	-5	nt	nt	nt
COc1ccc2c(c1OC)C(=O)N1c3ccccc3C(=O)N(c3ccccc3F)C21 (centres undefined)	23	48*	0.38	55	85	-41	41*	-12	30*
COc1cccc(N2CCN(c3ncnc4c3[nH]c3ccccc34)CC2C)c1 (centres undefined)	23	35*	0.3	69	84	0	46*	25*	37*
Cc1cccc(N2CC(O)(c3cccs3)[N+]3=C2CCCC3)c1C (centres undefined)	4	39*	1.3	62	100	5	31	-6	0
CCOC(=O)N1CCN(C(=O)c2ccc(Cn3c(=S)[nH]c4cc5c(cc4c3=O)OCO5)cc2)CC1	35	64*	0.57	42	74	6	59*	26*	26*
Fc1ccc(-c2cnn3c(-c4cccs4)ccnc23)cc1	26	35*	6.7*	67	85	220*	-89	22*	-53
